Source: PubChem BioAssay (several laboratories)
TPT1 inhibitor – inhibitors of Candida albicans tRNA 2'-phosphotransferase TPT1 | recombinant caTPT1, FP RNA substrate dephosphorylation | inhibition, % at 5 µM | actives 0.81% (n = 300,000) | AID 1962;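 active = inhibition above the mean of all tested compounds plus 3 SD, set per screening campaign, cut at about 24% in these data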;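 note: plate controls were DMSO alone for no effect and ferristatin control at 100 nM for full effect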
ATG4B inh – inhibitors of human ATG4B cysteine protease | Q9Y4P1 | ATG4B cleavage of LC3-PLA2, NBD-HPC fluorescence, 1 h | actives 0.51% (n = 340,000) | AID 504462 | inhibition, % at 8.33 µM; in the data active = inhibition above about 40%
Target sequence (Q9Y4P1 whole entry, looked up): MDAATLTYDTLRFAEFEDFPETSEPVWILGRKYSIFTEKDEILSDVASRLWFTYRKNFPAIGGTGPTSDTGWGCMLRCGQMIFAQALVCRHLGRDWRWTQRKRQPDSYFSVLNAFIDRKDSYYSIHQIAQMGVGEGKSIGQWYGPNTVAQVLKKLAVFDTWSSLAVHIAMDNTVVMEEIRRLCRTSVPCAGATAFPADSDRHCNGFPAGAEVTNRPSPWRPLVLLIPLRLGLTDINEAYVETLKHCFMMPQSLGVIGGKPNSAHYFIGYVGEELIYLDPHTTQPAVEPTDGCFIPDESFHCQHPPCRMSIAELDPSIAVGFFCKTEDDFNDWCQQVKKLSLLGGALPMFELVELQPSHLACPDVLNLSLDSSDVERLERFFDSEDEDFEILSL
CSN inh – blocks human CSN-mediated cullin deneddylation; Purified CSN, SCF-Nedd8-OG deneddylation, fluorescence polarization; AID 651999; actives 0.38% (n = 360,000); inhibition, % at 12.5 µM;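 active = pattern-corrected inhibition above about 35%, with an unprinted fluorescence ratio check between 0.5 and 1.5, limit read from the data, passing the limit was not always enough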;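 note: 0% = enzyme with substrate and 100% = substrate without enzyme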
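Material: human Csn5 produced in HEK293T cells; Input: enzyme 0.24 nM; Reagent: SCFSkp2-Nedd8OG substrate at 10 nM final; Dosing: 12.5 µM compound; Incubation: 90 min reaction at room temperature; Detection: fluorescence polarization of the substrate; Evaluation: % inhibition of substrate cleavage by Csn5; Control set: substrate-only high control, full reaction low control.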
Rpn11 inh – inhibitors of human proteasome Rpn11; O00487; human 26S proteasome, Ub4-pepOG fluorescence polarization; 20S core pre-blocked with epoxomicin; inhibition, % at 20 µM; actives 0.59% (n = 360,000);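 active = inhibition at 20 µM, scaled to each plate's controls, above about 33%, limit read from the data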
SENP1 FRET inh – SENP1 (human) catalytic domain inhibition. actives 0.21% (n = 360,000). recombinant SENP1 catalytic domain, CyPet-SUMO1-YPet FRET cleavage. inhibition, % at 10 µM. Q9P0U3;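 active = inhibition at least 30% at 10 µM, raw YFP signal under a set limit, fluorescence ratio 0.5 to 1.5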;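 note: 0% = enzyme with DMSO and 100% = no enzyme wells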
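System: Recombinant human SENP1 catalytic domain, His6-tagged | Incubation: Enzyme reaction for 50 min at room temperature, dark | Medium: Tris pH 8 with BME, BSA, NP40 and catalase | Also added: 25 nM SUMO1 FRET substrate | Compound: 10 µM single point, 0.5% DMSO | Measured by: FRET fluorescence in CFP and YFP emission channels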
HNF4A DNA FP – change in binding of human HNF4 alpha to DNA; AID 1224865; activity change, % at 10 µM; P41235; HNF4a-FITC DNA binding, fluorescence polarization, 1 h; actives 0.3% (n = 360,000); in the data active = activity change above about 30%, passing the limit was not always enough
caTPT1 confirm – confirmation of Candida albicans TPT1 inhibitors | shares compounds with TPT1 inhibitor | recombinant caTPT1, fluorescence polarization, RNase T1 coupled | inhibition, % at 5 µM | actives 74% (n = 2,400);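 active = inhibition above the primary screen limit, the mean inhibition of all tested compounds plus 3 SD, cut at about 25% in these data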
RNase T1 inh – RNase T1 inhibition in TPT1 counter-screen; shares compounds with TPT1 inhibitor; RNase T1 cleavage, fluorescence polarization, 1536-well; inhibition, % at 5 µM; actives 83% (n = 2,400);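 active = inhibition above the solvent-only control well mean plus 3 SD, limit set per screening run, cut at about 23% in these data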;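 note: plate controls were DMSO wells with enzyme for no effect and wells without RNase T1 for full effect; inhibitors block cleavage so intact labeled substrate keeps polarization high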
Target sequence (P00651 whole entry, looked up): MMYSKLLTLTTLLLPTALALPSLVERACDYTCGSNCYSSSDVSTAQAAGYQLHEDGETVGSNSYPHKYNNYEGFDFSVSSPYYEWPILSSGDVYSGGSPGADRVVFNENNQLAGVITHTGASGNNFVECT
Numbers without * were called inactive; x = not tested or not shown; + = active, no number. Most compounds without a hit are left out; they make up all but 2% or so of the library.

SMILES	TPT1 inhibitor	ATG4B inh	CSN inh	Rpn11 inh	SENP1 FRET inh	HNF4A DNA FP	caTPT1 confirm	RNase T1 inh
N#C/C(=C/c1ccc(N2CCOCC2)o1)c1nc2ccccc2[nH]1	180*	-29	-13	x	-16	152	164*	152*
Cc1nc2nc(-c3ccc(Cl)cc3)cn2nc1C	7	11	4	6	-14	-2	x	x
COc1cc(CN(C)c2ncnc3sccc23)ccc1OC(F)F	3	0	0	-3	-48	3	x	x
CCOC(=O)/C(=C\C=C1/Sc2cc(OCC)c(OCC)cc2N1CC)C(C)=O	147*	-53	-37	x	-28	-90	123*	123*
CCCCNC(=O)C1(C)CCCCN1C(=O)c1cc(C#N)cs1 (stereo not given)	x	x	2	-2	1	-3	x	x
CCOC(=O)c1sc(/N=C/c2c(C)[nH]n(-c3ccccc3)c2=O)c(C#N)c1C	30*	x	x	x	x	x	120*	124*
O=C(O)/C=C/C(=O)NC1CC1	-3	5	-2	4	1	3	x	x
CCN1C(=O)/C(=C/c2ccc(N3CCCC3)cc2)NC1=S	150*	16	137	x	-27	148	154*	142*
CC(=O)c1c(N2CCN(c3ccccc3)CC2)nc(=S)n(-c2ccccc2)c1C	78*	1	15	33	-34	13	26*	35*
CC(=O)c1c(C)[nH]c(C(=O)CSc2nc3ccccc3c(=O)n2CCCN2CCOCC2)c1C	3	4	1	-1	2	-2	x	x
CN1CCN(NC(=O)c2cn(-c3ccccc3)nc2-c2cccs2)CC1	-3	-6	-4	-4	0	-2	x	x
CCOc1cc(N(CC)CC)ccc1/C=C(/C#N)c1nc2ccccc2[nH]1	+	-5	62	x	-21	70	183*	166*
N#Cc1c(-c2ccccc2)c(C#N)c2nc3ccccc3n2c1N	14	-10	8	16	-32	7	x	x
CCOc1cc(/C=C2\CCCC(C(=O)C(F)(F)F)=C2O)ccc1O	36*	11	5	3	-26	6	44*	58*
COc1ccc(C(=O)/C=C/Nc2ccc(S(=O)(=O)Nc3cc(OC)nc(OC)n3)cc2)c(OC)c1	36*	-15	2	30	-59	11	39*	50*
Nc1c(C(=O)Nc2nccs2)sc2nc(-c3cccs3)cc(C(F)(F)F)c12	31*	2	64	x	26	61	29*	41*
COc1ccccc1-c1ncn(Cc2cccc(-c3ccccc3)c2)c1-c1cc(C)cc(C)c1	x	x	3	x	-9	1	x	x
O=c1[nH]c(=S)[nH]c2c1C(C1CCCCC1)OC(C1CCCCC1)C2 (stereo not given)	x	x	-6	x	1	1	x	x
Oc1cccc(Nc2nc(O)c(/C=C3\C=Nc4ccccc43)s2)c1	77*	25	118	x	-35	150	130*	130*
N#C/C(=C\c1ccc(N2CCOCC2)o1)c1ccccc1	67*	-12	8	x	-10	78*	138*	137*
CCn1ncc(Br)c1C(=O)Nc1cc(C)cc(C)c1	34*	2	1	5	1	2	7	13
O=C(O)CCCNc1cc(N2CCN(C(=O)c3ccco3)CC2)c2noc3c2c1C(=O)c1ccccc1-3	96*	18	19	x	83*	12	170*	141*
COc1ccc(-c2ccc(C(=O)Nc3ccc4c(c3)OCO4)c3occc23)c(C)c1	x	x	0	5	-1	0	x	x
CCN(CC)c1ccc(/C=C(/C#N)c2nc3ccc(C)cc3[nH]2)c(OC(C)C)c1	139*	9	-72	x	-24	-42	130*	124*
CC(C)OC(=O)c1nn2c(C(F)(F)F)cc(-c3ccc(Br)o3)nc2c1Br	2	2	0	34	-28	0	x	x
SMILES	TPT1 inhibitor	ATG4B inh	CSN inh	Rpn11 inh	SENP1 FRET inh	HNF4A DNA FP	caTPT1 confirm	RNase T1 inh
O=C(O)/C=C/c1ccc2ccccc2n1	1	-3	-2	-2	1	-1	x	x
CCOC(=O)Cn1c(=O)c(-c2ccccc2N)nc2ccccc21	2	-4	-2	-6	-5	5	x	x
O=c1nc(/C=C/c2ccc(-c3ccc(F)cc3)o2)cc(C(F)(F)F)[nH]1	110*	x	x	x	x	x	106*	106*
COc1ccc([N+](=O)[O-])cc1NC(=O)c1ccc(CN(c2ccc(C)c(C)c2)S(C)(=O)=O)cc1	-2	-9	-4	2	0	1	x	x
CCN(CC)CCNc1ccc(CO)c2sc3ccccc3c(=O)c12	-1	-4	-1	-9	22	7	x	x
O=C(NCc1ccccc1Cl)c1ccccc1CCc1ccccc1	1	29	10	-4	-1	-4	x	x
N#Cc1cc(C(=O)c2cc(F)ccc2O)cn(-c2nccs2)c1=O	55*	10	-47	x	-26	36	57*	67*
Cc1cc(/C=C2/SC(=S)N(c3cccc(C(F)(F)F)c3)C2=O)c(C)n1-c1cccnc1	88*	-16	53*	37	-23	64*	92*	99*
O=S(=O)(c1ccc(-c2ccon2)s1)N1CCN(c2ccncc2)CC1	44*	15	x	x	x	x	19	26*
Cc1cc(=O)nc2c3ccccc3n(CC(=O)NCCC3=CCCCC3)n12	-1	-2	-1	-3	-2	1	x	x
O=C1CN(CC(=O)Nc2cccc(Cl)c2Cl)c2ccccc2N1	34*	-2	0	x	-13	35*	16	24*
Cc1ccc(N2CCN(C(=O)c3cc(COc4c(C)cccc4C)on3)CC2)c(C)c1	1	11	-4	12	-2	1	x	x
COc1cc(/C=C2/SC(=S)N(Cc3ccccc3)C2=O)cc(Cl)c1O	37*	26	94	x	84	103	4	22*
CC1CC/C(=C\c2ccc3c(c2)OCO3)C(=O)/C1=C/c1ccc2c(c1)OCO2 (stereo not given)	31*	8	10	22	-22	10	15	21
COc1ccccc1C(=O)N1CCN(C(=O)[C@H]2O[C@@H](n3cnc4c(N)ncnc43)[C@H](O)[C@@H]2O)CC1	x	x	-3	1	1	2	x	x
COc1cc(-c2cc(-c3ccccc3)nc(SCC(=O)O)c2C#N)cc(OC)c1OC	1	-6	-1	3	-8	5	x	x
CC(C)/C=C1\CC/C(=C\c2ccc(N(C)C)cc2)C1=O	121*	2	90	x	-29	121	121*	118*
